Test: Toxicity liver stage against HepG2, at 10uM
Type: cell-based
Set-up: test concentration 10 uM, cell line HepG2-A16-CD81EGFP
Conditions: human, HepG2-A16-CD81EGFP cells; read-out: INHIBITION
Procedure, shortened: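 Uninfected HepG2-A16-CD81EGFP cells, 3 × 10^3 per well, 1536-well, plated on prespotted compound at 10 μM final, parasite-free screening media added to match infected plates; puromycin 10 μM positive, DMSO 0.5% negative; run in parallel with 48 h PbLuc assay at 37 °C, 5% CO2; viability by CellTiter-Glo luminescence, normalized to controls.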

Structure (SMILES)	cytotoxicity at 10 µM
Cc1noc(O)c1Cc1ccc2ccccc2c1	-8.94%
Cn1c2c(c(=O)c3ccccc31)CCC(C)(C)O2	2.76%
CCN1C(=O)COC[C@@H]1[C@H](O)c1ccc(NC(=O)COC)cc1	1.73%
FC(F)(F)Oc1ccc(-c2c[nH]c([C@@H]3COCCN3)n2)cc1	-8.64%
COc1ccc(S(=O)(=O)N2CCOC[C@H](Oc3cnccn3)C2)cc1	10.4%
COc1ccccc1NC(=O)Cn1c(=O)nc(N)c2cc(C)sc21	3.45%
COc1cccc2c1ccn2CC(=O)Nc1nc[nH]n1	-0.297%
O=C(Cc1cccs1)NCC1COCc2c(-c3ccoc3)nnn2C1 (stereo not drawn)	19%
COc1ncccc1CN1CC[C@H]2O[C@@H](c3nnc(C)o3)CC[C@H]21	9.6%
CN1CCN(c2ncnc3c2CCN(Cc2nccn2C)CC3)CC1	-130%
O=C(c1cocn1)N1CCC[C@]2(C[C@@H](Oc3ncccc3F)CO2)C1	6.21%
O=c1ccc(-c2cccs2)nn1CN1CCN(c2ccccn2)CC1	-0.383%
Nc1ncccc1C(=O)NCc1ccc(Br)cc1	35.7%
O=C(NCCc1ccccn1)c1[nH]nc2c1CCCC2	8.41%
Cc1ccc(-c2nc(C3CCN(C(=O)c4ccn(C)n4)CC3)no2)cn1	-2.81%
COc1cc(CCC(=O)N2CCC(c3cc4ncccc4[nH]3)CC2)on1	3.78%
O=S(=O)(c1cccs1)N1CCCC(c2nccs2)C1 (stereo not drawn)	-15%
c1nc2c(c(N3CCOC(Cn4cncn4)C3)n1)CCC2 (stereo not drawn)	14.5%
CCc1ccc(C(=O)N(c2cccnc2)C(C)C)cc1S(C)(=O)=O	2.62%
COc1ccccc1C(C)NC(=O)N1CCN(Cc2ccc(Br)s2)CC1 (stereo not drawn)	10.5%
CCOc1ccccc1NC(=O)NCc1ccoc1	-0.335%

Structure (SMILES)	cytotoxicity at 10 µM
CC(C)c1cc(NC(=O)Cn2cnc3ccccc3c2=O)[nH]n1	-168%
CCc1cc(=O)[nH]c(-c2ccc(NC(CO)CC(C)C)nc2)n1 (stereo not drawn)	-146%
O=C(NCCCn1ccccc1=O)c1cnc(-c2ccsc2)s1	0.956%
CCc1nc(CC)n(CC(=O)N(C)CC(F)(F)F)n1	2.19%
Cc1cnn(CCC(=O)NCc2ccc(N(C)C)c(C)c2)c1	-3.03%
COc1ccc(CN(C(=O)C(C)C)c2cnn(C)c2)c(OC)c1	3.2%
Cc1cc(C(=O)NC2(C#N)CCCC2)c(C)n1-c1cccnc1	-3.15%
Cc1c(Br)cccc1C(=O)NCc1cnn(C)c1	3.15%
CN(C(=O)COc1ccc(-c2noc(C3CCCO3)n2)cc1)C1CC1 (stereo not drawn)	-6.79%
Nc1cc(CCCNC(=O)NC2CCCC2)nn1-c1ccccc1	-18.9%
CN(CC(=O)NC1CC1)S(=O)(=O)c1ccc(F)cc1Cl	-8.06%
O=C(NCc1ccc(OCC2CC2)nc1)Nc1c(F)cccc1F	9.47%
CCC(NC(=O)c1cccc2cc[nH]c12)C(=O)N1CCOCC1 (stereo not drawn)	-13%
CC(C)c1cccc(-n2cc(O)c(C(=O)NCCC(=O)N(C)C)n2)c1	-2.53%
Cc1nc(NC(=O)COCC2CC2)ccc1Br	-1.51%
CS(=O)(=O)NCCCSCc1cccc2cccnc12	3.53%
CCN(Cc1ccoc1)C(=O)C1CN(C(=O)OC(C)(C)C)C1	-0.743%
COCCC1(CNC(=O)NCC2CCCN(C)C2)CCCC1 (stereo not drawn)	0.131%
CC1CCN(C(=O)CSCc2noc(C(C)C)n2)CC1	1.4%
Cn1ccnc(Sc2ccc(O)cc2)c1=O	6.64%
CCn1cc(NC(=O)NC2CCCc3c2cnn3CCO)cn1 (stereo not drawn)	5.04%

Structure (SMILES)	cytotoxicity at 10 µM
Cc1nnc(C(C)NCC2(c3c(F)cccc3F)CCCC2)o1 (stereo not drawn)	0.511%
O=C1NCCCCC1Sc1nnc(-c2cccnc2)n1C1CC1 (stereo not drawn)	-3.86%
O=C(NCc1ccc(OCC2CC2)nc1)c1c(F)cccc1F	1.49%
CN(CCO)Cc1cc(Cl)ccc1OCC(O)CN1CCCCCC1 (stereo not drawn)	-5.09%
NCc1n[nH]c(=O)n1-c1ccccc1Oc1ccccc1	-5.04%
O=C1CCC2(CCCN(C(=O)c3ccc[nH]3)C2)CN1CCc1c[nH]cn1 (stereo not drawn)	0.0773%
CCC[C@H]1CN(S(C)(=O)=O)C[C@@H]1NC(=O)Cc1ccc(OC)cc1	1.85%
CN(C)C(C(=O)NCCn1cccc1)c1cccc(F)c1 (stereo not drawn)	-1.23%
CN(Cc1cc2cc(F)ccc2[nH]1)C(=O)C1CC(=O)N(C2CC2)C1 (stereo not drawn)	0.0448%
O=C1CCCCCN1Cc1nc(C2(c3ccc(F)cc3)CCOC2)no1 (stereo not drawn)	21.1%
COCCN1CC(Nc2nc(C(C)C)nc3c2cnn3C)CC1=O (stereo not drawn)	-1.52%
CN1CCCC(CCC(=O)NCCc2nnc(N)s2)C1 (stereo not drawn)	-146%
O=c1n(CC2CCCO2)nc(CC2CCNCC2)n1-c1ccccc1 (stereo not drawn)	-3.49%
CCOCCC(=O)N(C)CC1Cc2ccccc2CN1C (stereo not drawn)	-8.77%
CCN1CC2(CCN(CC3CCCO3)CC2)OC1=O (stereo not drawn)	-4.78%
Cc1cc(N(C)Cc2snnc2C)nc(-c2cccnc2)n1	2.43%
Cc1cc(N2CCOC(CN)C2)nc(-c2ccccc2)n1 (stereo not drawn)	-3.26%
COc1cccc(-c2noc(-c3ccc(NCC(C)O)nc3)n2)c1OC (stereo not drawn)	-5.82%
CCN(CC1CCCN(CCc2cccc(OC)c2)C1)C(=O)CCSC (stereo not drawn)	10.5%
Cc1cccc2[nH]c(C3CCN(C(=O)c4cnc(O)cc4O)CC3)nc12	3.09%
COc1cccc(N2CCN(Cc3ncc[nH]3)CC2=O)c1	-5.73%

Structure (SMILES)	cytotoxicity at 10 µM
Cc1cc(C)nc(CCNC(=O)[C@H]2CNC[C@@H](C(=O)N3CCCC3)C2)n1	-20.9%
COc1ccc(NC(=O)CCC2CCCN(Cc3ncon3)C2)cc1Cl (stereo not drawn)	-6.12%
CNC(=O)c1ccc(C2CN(C(=O)COC)CCO2)nc1 (stereo not drawn)	3.25%
Cc1ccccc1NC1CCN(C(=O)CCc2ccco2)CC1	-16.2%
O=C(NCC1CCOC1)c1ccc(-c2ccccc2)[nH]c1=O (stereo not drawn)	-18.3%
O=C(NCCc1ccccc1)NCC(O)c1cccc(F)c1 (stereo not drawn)	-7.24%
COc1cccc(CC(=O)N2CCCC(c3nncn3C)C2)c1 (stereo not drawn)	-20.2%
Cc1nc(C(C)(C)C)sc1C(=O)NCCNc1ncccc1C#N	-15.8%
CC(Cn1cccn1)NCc1csc(-c2cccs2)n1 (stereo not drawn)	-8.85%
O=C1COC2(CCN(Cc3ccncc3)CC2)CN1c1ccccc1	-126%
COCc1cncc2c1CCN(Cc1cnn(C)c1)C2	-0.287%
COc1ccc2c(c1)C1(CCN(Cc3cccnc3)CC1)N(C)CC2	-161%
Cc1ccc(CN2CCO[C@@H]3C[C@@H](C(=O)NC(C)C)C[C@H]32)o1	6.1%
O=C(c1ccco1)N1CCO[C@@H]2CN(c3ccccn3)CC[C@@H]2C1	9.43%
COc1cc(CNC(C)Cn2ccnc2)cc2c1OCO2 (stereo not drawn)	2.67%
Cc1cccc(CN2CCc3ncnc(C4CC4)c3CC2)n1	-158%
Cc1cccc(CN2C(=O)CCC23CCN(c2ncc(F)cn2)CC3)n1	9.11%
Cn1cc(-c2nc3c(cc2C(=O)O)CCN(C(=O)C2CC2)CC3)cn1	17.9%
CC(C)OC(=O)N1C[C@@H]2CC[C@H]1CN(C(=O)c1ccccn1)C2	0.502%
CNC(=O)[C@H]1C[C@H]2CN(C(=O)Nc3ccccc3)C[C@@H]1O2	1.91%
